# From ChEMBL document CHEMBL1143109, “Discovery of novel orally active ureido NPY Y5 receptor antagonists” (Bioorg Med Chem Lett, 2008)
# Target: Neuropeptide Y receptor type 5 (Homo sapiens, UniProt Q15761)
# Assay: Displacement of [125]PYY from human chimeric NPY Y5 receptor expressed in CHOK1 cells
# Format: cell-based
# Details: cho-k1
# Method in brief: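 Binding to human chimeric Y5 receptor expressed in CHO-K1 cells; Ki values are the average of two determinations.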
# Chain of Neuropeptide Y receptor type 5 (Q15761 whole entry, looked up): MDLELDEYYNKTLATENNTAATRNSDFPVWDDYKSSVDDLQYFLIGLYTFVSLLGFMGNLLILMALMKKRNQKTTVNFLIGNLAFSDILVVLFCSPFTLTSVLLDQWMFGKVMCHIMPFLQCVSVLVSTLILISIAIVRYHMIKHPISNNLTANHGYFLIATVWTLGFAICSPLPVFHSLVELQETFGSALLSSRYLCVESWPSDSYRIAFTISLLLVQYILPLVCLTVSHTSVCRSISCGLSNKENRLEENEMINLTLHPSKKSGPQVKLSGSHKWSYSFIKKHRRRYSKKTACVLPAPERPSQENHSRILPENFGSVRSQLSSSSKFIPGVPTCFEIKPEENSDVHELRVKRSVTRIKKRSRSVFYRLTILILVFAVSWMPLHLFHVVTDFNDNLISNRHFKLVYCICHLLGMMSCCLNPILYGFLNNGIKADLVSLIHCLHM
row,Structure (SMILES),Ki
1,CC(=O)N1CCC(N(C)C(=O)N[C@H]2CC[C@H](c3ccccc3)CC2)CC1,59 nM
2,CN(C(=O)NC1CCN(c2cc(Cl)cc(Cl)c2)CC1)C1CCN(S(C)(=O)=O)CC1,1.1 nM
3,Cc1ccccc1N1CCC(NC(=O)N(C)C2CCN(S(C)(=O)=O)CC2)CC1,52 nM
4,CN(C(=O)NC1CCN(c2ccccc2)CC1)C1CCN(S(C)(=O)=O)CC1,303 nM
5,CCCC(=O)N1CCC(N(C)C(=O)NC2CCN(c3cc(F)cc(F)c3)CC2)CC1,5.9 nM
6,CC(=O)N1CCC(N(C)C(=O)NC2CCN(c3cc(F)cc(F)c3)CC2)CC1,7.4 nM
7,CCC(=O)N1CCC(N(C)C(=O)NC2CCN(c3cc(F)cc(F)c3)CC2)CC1,6.3 nM
8,CN(C(=O)NC1CCN(c2ccc(Cl)c(Cl)c2)CC1)C1CCN(S(C)(=O)=O)CC1,48 nM
9,CCS(=O)(=O)N1CCC(N(C)C(=O)NC2CCN(c3cc(F)cc(F)c3)CC2)CC1,2.8 nM
10,CN(C(=O)NC1CCN(c2cccc(Cl)c2)CC1)C1CCN(S(C)(=O)=O)CC1,13 nM
11,CN(C(=O)N[C@H]1CC[C@@H](c2ccccc2)CC1)C1CCN(S(C)(=O)=O)CC1,500 nM
12,CN(C(=O)NC1CCN(c2ccc(F)c(Cl)c2)CC1)C1CCN(S(C)(=O)=O)CC1,160 nM
13,CCC(=O)N1CCC(N(C)C(=O)N[C@H]2CC[C@H](c3cc(F)cc(F)c3)CC2)CC1,1.5 nM
14,CN(C(=O)NC1CCN(c2cccc(F)c2)CC1)C1CCN(S(C)(=O)=O)CC1,35 nM
15,CN(C(=O)NC1CCN(c2cccnc2)CC1)C1CCN(S(C)(=O)=O)CC1,405 nM
16,CC(=O)c1cccc(N2CCC(NC(=O)N(C)C3CCN(S(C)(=O)=O)CC3)CC2)c1,164 nM
17,CN(C(=O)NC1CCN(c2ccc(F)c(F)c2)CC1)C1CCN(S(C)(=O)=O)CC1,312 nM
18,CN(C(=O)NC1CCN(c2ccc(F)cc2)CC1)C1CCN(S(C)(=O)=O)CC1,799 nM

row,Structure (SMILES),Ki
1,CN(C(=O)N[C@H]1CC[C@H](c2cc(F)cc(F)c2)CC1)C1CCN(S(C)(=O)=O)CC1,1.2 nM
2,Cc1cccc(N2CCC(NC(=O)N(C)C3CCN(S(C)(=O)=O)CC3)CC2)c1,20 nM
3,CC(C)S(=O)(=O)N1CCC(N(C)C(=O)NC2CCN(c3cc(F)cc(F)c3)CC2)CC1,3.2 nM
4,CC(=O)N1CCC(N(C)C(=O)N[C@H]2CC[C@@H](c3ccccc3)CC2)CC1,> 1000 nM
5,CCS(=O)(=O)N1CCC(N(C)C(=O)N[C@H]2CC[C@H](c3cc(F)cc(F)c3)CC2)CC1,0.75 nM
6,CN(C(=O)N[C@H]1CC[C@H](c2ccccc2)CC1)C1CCN(S(C)(=O)=O)CC1,52 nM
7,CCCS(=O)(=O)N1CCC(N(C)C(=O)NC2CCN(c3cc(F)cc(F)c3)CC2)CC1,3.4 nM
8,CC(C)C(=O)N1CCC(N(C)C(=O)NC2CCN(c3cc(F)cc(F)c3)CC2)CC1,2.6 nM
9,CCCC(=O)N1CCC(N(C)C(=O)N[C@H]2CC[C@H](c3cc(F)cc(F)c3)CC2)CC1 (stereo in doubt; 21h),2.4 nM
10,CN(C(=O)NC1CCN(c2ccc(Cl)cc2)CC1)C1CCN(S(C)(=O)=O)CC1,130 nM
11,CN(C(=O)NC1CCN(c2ccccc2F)CC1)C1CCN(S(C)(=O)=O)CC1,88 nM
12,CN(C(=O)NC1CCN(c2ccc(Br)cc2)CC1)C1CCN(S(C)(=O)=O)CC1,819 nM
13,CN(C(=O)NC1CCN(c2cccc(C#N)c2)CC1)C1CCN(S(C)(=O)=O)CC1,27 nM
14,CN(C(=O)NC1CCN(c2cccc(Br)c2)CC1)C1CCN(S(C)(=O)=O)CC1,8.8 nM
15,COc1cccc(N2CCC(NC(=O)N(C)C3CCN(S(C)(=O)=O)CC3)CC2)c1,311 nM
16,CN(C(=O)Nc1ccc(-c2cc(F)cc(F)c2)cc1)C1CCN(S(C)(=O)=O)CC1,0.4 nM
17,CCCC(=O)N1CCC(N(C)C(=O)N[C@H]2CC[C@H](c3cc(F)cc(F)c3)CC2)CC1 (stereo in doubt; 21e),2 nM
18,CN(C(=O)NC1CCN(c2cc(F)cc(F)c2)CC1)C1CCN(S(C)(=O)=O)CC1,3.2 nM

# Target: T1, Neuropeptide Y receptor type 5 (Rattus norvegicus) (UniProt Q63634)
# T1 sequence (whole entry): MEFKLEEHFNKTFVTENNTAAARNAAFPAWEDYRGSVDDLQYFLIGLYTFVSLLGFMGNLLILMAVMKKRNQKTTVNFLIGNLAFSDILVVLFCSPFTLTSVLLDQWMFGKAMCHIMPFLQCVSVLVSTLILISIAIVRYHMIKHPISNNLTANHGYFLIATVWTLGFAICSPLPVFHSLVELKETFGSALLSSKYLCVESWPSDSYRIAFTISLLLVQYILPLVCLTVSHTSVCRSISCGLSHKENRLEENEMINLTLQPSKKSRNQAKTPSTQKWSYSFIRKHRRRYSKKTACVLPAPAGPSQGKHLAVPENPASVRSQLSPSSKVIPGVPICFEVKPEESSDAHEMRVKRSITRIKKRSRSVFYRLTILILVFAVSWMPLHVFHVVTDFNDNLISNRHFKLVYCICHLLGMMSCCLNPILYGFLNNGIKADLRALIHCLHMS
# Assay: Antagonist activity at rat NPY Y5 receptor expressed in HEK293 cells assessed as inhibition of forskolin-stimulated cAMP production
# Format: functional, cell-based
# Details: not given
# Method in brief: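 HEK293 cells expressing rat NPY Y5 receptor. Functional antagonism measured as the ability to overcome NPY inhibition of forskolin-stimulated cAMP production; reported as Kb.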
row,Structure (SMILES),Kb
1,CN(C(=O)Nc1ccc(-c2cc(F)cc(F)c2)cc1)C1CCN(S(C)(=O)=O)CC1,0.4 nM

# Test system: Rattus norvegicus
# Assay: Blockade of D-Trp[34]-NPY-induced food intake in po dosed rat
# Format: functional
# Details: not given
row,Structure (SMILES),ED50
1,CN(C(=O)Nc1ccc(-c2cc(F)cc(F)c2)cc1)C1CCN(S(C)(=O)=O)CC1,0.4 mg/kg
